Data from ChEMBL document CHEMBL2346523, “Synthesis and in vitro and in vivo characterization of highly β1-selective β-adrenoceptor partial agonists” (J Med Chem, 2013).
Activity calls are given as the source filed them. No cut-off for these calls is given here.

How the values were obtained:
CHO-K1 = assay: Selectivity ratio of Kd for human beta1 adrenoceptor expressed in CHOK1 cells by radioligand displacement assay to Kd for human beta2 adrenoceptor expressed in CHOK1 cells by radioligand displacement assay; assay type: cell-based
Outline: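 Whole-cell 3H-CGP 12177 binding (0.73 nM) in confluent CHO-K1 cells expressing human β1 or β2, 2 h at 37 °C. Cells were washed with cold PBS and counted by scintillation. Nonspecific binding was defined with 10 μM propranolol. IC50 came from a one-site fit, converted to KD; […] KD ratio. Triplicate points.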

[1] = molecular target: T1, Beta-3 adrenergic receptor (Homo sapiens, UniProt P13945); assay: Agonist activity at human beta3 adrenoceptor expressed in CHOK1 cells assessed as induction of [3H]cAMP accumulation at 10 uM after 5 hrs relative to isoprenaline; assay type: functional, cell-based; conditions: CHO-K1
Outline: (§1)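 CHO-K1 cells stably expressing human β3 (790 fmol/mg protein) were grown to confluence and prelabelled 2 h with 2 μCi/mL 3H-adenine. Cells then had 15 min in 1 mM IBMX, followed by ligand for 5 h. The reaction was stopped with HCl, and 3H-cAMP was isolated on Dowex/alumina columns. Responses are % of 10 μM isoprenaline. Mean ± SEM of separate experiments.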
Target sequence in this assay (P13945 whole entry, looked up): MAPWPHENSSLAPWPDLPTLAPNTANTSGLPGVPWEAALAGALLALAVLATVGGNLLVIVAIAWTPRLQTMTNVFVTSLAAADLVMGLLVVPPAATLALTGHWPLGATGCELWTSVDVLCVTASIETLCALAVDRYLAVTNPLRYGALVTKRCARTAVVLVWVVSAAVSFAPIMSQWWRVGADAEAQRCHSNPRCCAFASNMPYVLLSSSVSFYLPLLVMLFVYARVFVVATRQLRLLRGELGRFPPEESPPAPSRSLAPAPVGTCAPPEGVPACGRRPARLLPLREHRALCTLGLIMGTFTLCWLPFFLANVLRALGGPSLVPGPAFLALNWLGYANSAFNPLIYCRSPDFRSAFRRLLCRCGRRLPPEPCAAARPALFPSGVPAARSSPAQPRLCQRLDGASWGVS

[2] = molecular target: T2, Beta-1 adrenergic receptor (Homo sapiens, UniProt P08588); assay: Partial agonist activity at human beta1 adrenoceptor expressed in CHOK1 cells assessed as induction of [3H]cAMP accumulation after 5 hrs; assay type: functional, cell-based, CHO-K1
T2 sequence (P08588 whole entry): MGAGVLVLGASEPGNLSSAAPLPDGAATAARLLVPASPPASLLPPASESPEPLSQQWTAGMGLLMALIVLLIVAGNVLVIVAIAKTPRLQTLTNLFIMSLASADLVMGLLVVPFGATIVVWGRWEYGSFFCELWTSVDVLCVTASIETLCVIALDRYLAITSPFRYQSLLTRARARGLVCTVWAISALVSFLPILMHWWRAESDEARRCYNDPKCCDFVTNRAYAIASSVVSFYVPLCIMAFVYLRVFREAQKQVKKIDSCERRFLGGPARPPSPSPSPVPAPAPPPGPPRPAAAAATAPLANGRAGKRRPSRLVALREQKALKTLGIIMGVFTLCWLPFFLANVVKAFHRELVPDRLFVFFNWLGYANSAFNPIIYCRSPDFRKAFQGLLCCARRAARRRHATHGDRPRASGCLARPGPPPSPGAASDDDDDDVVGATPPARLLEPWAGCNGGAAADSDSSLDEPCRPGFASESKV

[3] = molecular target: T3, Beta-2 adrenergic receptor (Homo sapiens, UniProt P07550); assay: Displacement of [3H]-CGP12177 from human beta2 adrenoceptor expressed in CHOK1 cells after 2 hrs by scintillation counting analysis; assay type: cell-based, CHO-K1; conditions: for inhibition: CHO-K1
[4] = molecular target: T2, Beta-1 adrenergic receptor; assay: Antagonist activity at human beta1 adrenoceptor expressed in CHOK1 cells assessed as inhibition of cimaterol-induced [3H]cAMP accumulation incubated for 15 mins prior to cimaterol induction measured after 5 hrs; assay type: functional, cell-based, CHO-K1
[5] = molecular target: T1, Beta-3 adrenergic receptor; assay: Antagonist activity at human beta3 adrenoceptor expressed in CHOK1 cells assessed as inhibition of cimaterol-induced [3H]cAMP accumulation incubated for 15 mins prior to cimaterol induction measured after 5 hrs; assay type: functional, cell-based, CHO-K1
Outline: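 3H-cAMP accumulation in CHO-K1 cells stably expressing human β1, β2 or β3 adrenoceptors, prelabelled with 3H-adenine. Log KD was taken from the dose ratio shift, or by the Stephenson partial-agonist method when partial agonism was seen. Triplicates, on the same cell passage.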
Target sequence in this assay (P13945 whole entry): as the sequence (P13945 whole entry, looked up) above

[6] = molecular target: T3, Beta-2 adrenergic receptor; assay: Antagonist activity at human beta2 adrenoceptor expressed in CHOK1 cells assessed as inhibition of cimaterol-induced [3H]cAMP accumulation incubated for 15 mins prior to cimaterol induction measured after 5 hrs; assay type: functional, cell-based, CHO-K1
Target sequence in this assay (P07550 whole entry): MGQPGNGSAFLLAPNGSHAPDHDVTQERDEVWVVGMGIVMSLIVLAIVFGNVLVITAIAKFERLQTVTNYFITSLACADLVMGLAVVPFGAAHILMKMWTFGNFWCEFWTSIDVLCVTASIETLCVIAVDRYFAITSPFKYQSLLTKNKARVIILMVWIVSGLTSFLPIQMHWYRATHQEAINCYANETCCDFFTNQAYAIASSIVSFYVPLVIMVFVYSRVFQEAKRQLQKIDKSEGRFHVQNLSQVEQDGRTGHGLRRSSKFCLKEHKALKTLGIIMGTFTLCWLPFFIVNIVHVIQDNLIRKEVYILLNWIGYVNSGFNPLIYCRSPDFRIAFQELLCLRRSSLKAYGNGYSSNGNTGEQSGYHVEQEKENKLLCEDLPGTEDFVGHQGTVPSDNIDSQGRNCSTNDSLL

[7] = molecular target: T2, Beta-1 adrenergic receptor; assay: Displacement of [3H]-CGP12177 from human beta1 adrenoceptor expressed in CHOK1 cells after 2 hrs by scintillation counting analysis; assay type: cell-based, CHO-K1
[8] = molecular target: T1, Beta-3 adrenergic receptor; assay: Agonist activity at human beta3 adrenoceptor expressed in CHOK1 cells assessed as induction of [3H]cAMP accumulation at 100 uM after 5 hrs relative to isoprenaline; assay type: functional, cell-based; conditions: CHO-K1; outline: as §1
Target sequence in this assay (P13945 whole entry, looked up): as the sequence (P13945 whole entry, looked up) above

Rattus norvegicus [9] = assay: Partial agonist activity at beta1 adrenoceptor in conscious free moving Sprague-Dawley rat model assessed as increase in heart rate at 2 mg/kg, iv bolus followed by 1 mg/kg/hr, iv infusion for 90 mins measured for 0.5 hrs to 25 hrs relative to 120 ng/kg of isoprenaline; assay type: functional
Outline: (§2)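 Conscious, unrestrained adult male Sprague–Dawley rats (300–350 g) with an implanted Doppler probe, an aortic catheter for blood pressure and heart rate, and a jugular catheter for dosing; studied 24 h after catheterisation. Atropine methyl nitrate 1 mg/kg/h was infused throughout. Isoprenaline 3 min infusions (12, 40, 120 ng/kg/min) were given before and from 30 min after saline or HCl salt iv bolus plus infusion. Response = third-minute value minus pre-infusion steady state; hindquarters conductance derived from BP and Doppler shift; n = 4.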

Rattus norvegicus [10] = assay: Partial agonist activity at beta1 adrenoceptor in conscious free moving Sprague-Dawley rat model assessed as inhibition of heart rate responses at 2 mg/kg, iv administered as bolus followed by 1 mg/kg/hr, iv administered as 90 mins infusion measured for 0.5 hrs to 25 hrs relative to 40 to 120 ng/kg of isoprenaline; assay type: functional, organism-based; outline: as §2
Rattus norvegicus [11] = assay: Agonist activity at beta2 adrenoceptor in conscious free moving Sprague-Dawley rat model assessed as effect on hindquarters response at 2 mg/kg, iv administered as bolus dose followed by 1 mg/kg/hr, iv administered as 90 mins infusion measured for 0.5 hrs to 25 hrs; assay type: functional, organism-based; outline: as §2
[12] = molecular target: T1, Beta-3 adrenergic receptor; assay: Agonist activity at human beta3 adrenoceptor expressed in CHOK1 cells assessed as induction of [3H]cAMP accumulation after 5 hrs relative to isoprenaline; assay type: functional, cell-based; conditions: CHO-K1
Target sequence in this assay (P13945 whole entry, looked up): as above

SMILES: O=C(NCCNCC(O)COc1ccc(OCCOC2CCCC2)cc1)Nc1ccc(F)cc1 (centres undefined)
- Selectivity ratio (CHO-K1): 60

SMILES: O=C(NCCNCC(O)COc1ccc(OCCOC2CCCC2)cc1)Nc1ccccc1F (centres undefined)
- Selectivity ratio (CHO-K1): 76

SMILES: O=C(NCCNCC(O)COc1ccc(OCCOC2CCCC2)cc1)Nc1ccccc1C(F)(F)F (centres undefined)
- Selectivity ratio (CHO-K1): 13

SMILES: O=C(NCCNCC(O)COc1ccc(OCCOC2CCCC2)cc1)Nc1ccc(Br)cc1 (centres undefined)
- Selectivity ratio (CHO-K1): 81

SMILES: O=C(NCCNCC(O)COc1ccc(OCCOC2CCCC2)cc1)Nc1ccccc1Br (centres undefined)
- Selectivity ratio (CHO-K1): 10

SMILES: O=C(NCCNCC(O)COc1ccc(OCCOCCc2ccc(F)cc2)cc1)Nc1ccc(O)cc1 (centres undefined)
- Activity [1]: 7.9%
- EC50 [2]: 2.29 nM
- Kd [3]: 1230 nM
- Kd [4]: 1 nM
- Selectivity ratio (CHO-K1): 389
- Kd ([5]; read-out: pKd (converted)): 2630 nM
- Kd ([6]; read-out: pKd (converted)): 891 nM

SMILES: O=C(NCCNCC(O)COc1ccc(OCCOC2CCCC2)cc1)Nc1ccccc1 (centres undefined)
- Kd [7]: 12.3 nM
- Activity [1]: 4%
- EC50 [2]: 4.47 nM
- Kd [3]: 2630 nM
- Kd [4]: 3.47 nM
- Selectivity ratio (CHO-K1): 213
- Kd ([5]; read-out: Kd): > 10000 nM
- Kd ([6]; read-out: pKd (converted)): 1200 nM

SMILES: N#Cc1ccccc1OCC(O)CNCCNC(=O)Nc1ccccc1 (centres undefined)
- Activity [1]: 11.7%

SMILES: O=C(NCCNCC(O)COc1ccc(OCCOCC2CC2)cc1)Nc1ccc(O)cc1 (centres undefined) [listing 1 of 2 here]
- Kd [7]: 32.4 nM
- EC50 [2]: 9.77 nM
- Kd [4]: 17.8 nM
- Kd ([5]; read-out: Kd): > 10000 nM
- Kd ([6]; read-out: pKd (converted)): 7080 nM

SMILES: O=C(NCCNCC(O)COc1ccc(OCCOC2CCCC2)cc1)Nc1cccc(C(F)(F)F)c1 (centres undefined)
- Selectivity ratio (CHO-K1): 81

SMILES: COc1ccccc1NC(=O)NCCNCC(O)COc1ccc(OCCOC2CCCC2)cc1 (centres undefined)
- Selectivity ratio (CHO-K1): 12

SMILES: O=C(NCCNCC(O)COc1ccc(O)cc1)N1CCOCC1 (centres undefined)
- Activity [8]: 38.3%

SMILES: COc1cccc(NC(=O)NCCNCC(O)COc2ccc(OCCOC3CCCC3)cc2)c1 (centres undefined)
- Selectivity ratio (CHO-K1): 51

SMILES: O=C(NCCNCC(O)COc1ccc(OCCOC2CCCC2)cc1)Nc1cccc(F)c1 (centres undefined)
- Selectivity ratio (CHO-K1): 43

SMILES: O=C(NCCNCC(O)COc1ccc(OCCOC2CCCC2)cc1)Nc1ccc(C(F)(F)F)cc1 (centres undefined)
- Selectivity ratio (CHO-K1): 87

SMILES: COc1ccc(NC(=O)NCCNCC(O)COc2ccc(OCCOC3CCCC3)cc2)cc1 (centres undefined)
- Selectivity ratio (CHO-K1): 87

SMILES: Cl.O=C(NCCNCC(O)COc1ccc(OCCOCC2CC2)cc1)Nc1ccc(O)cc1 (centres undefined)
- Activity (Rattus norvegicus [9]): 44%

SMILES: Cc1cccc(NC(=O)NCCNCC(O)COc2ccc(OCCOC3CCCC3)cc2)c1 (centres undefined)
- Selectivity ratio (CHO-K1): 96

SMILES: O=C(NCCNCC(O)COc1ccc(OCCOC2CCCC2)cc1)Nc1ccc(O)cc1 (centres undefined)
- Kd [7]: 7.41 nM
- Activity [1]: 4%
- EC50 [2]: 3.63 nM
- Kd [4]: 2.82 nM
- Selectivity ratio (CHO-K1): 478
- Kd ([5]; read-out: Kd): > 10000 nM
- Kd ([6]; read-out: pKd (converted)): 1450 nM

SMILES: O=C(NCCNCC(O)COc1ccc(OCCOC2CCCC2)cc1)Nc1cccc(Cl)c1 (centres undefined)
- Kd [7]: 6.17 nM
- Activity [1]: 2%
- EC50 [2]: 3.02 nM
- Kd [3]: 2040 nM
- Kd [4]: 1.48 nM
- Selectivity ratio (CHO-K1): 331
- Kd ([5]; read-out: pKd (converted)): 6030 nM
- Kd ([6]; read-out: pKd (converted)): 794 nM

SMILES: CCOCCOc1ccc(OCC(O)CNCCNC(=O)Nc2ccc(O)cc2)cc1 (centres undefined)
- Kd [7]: 91.2 nM
- Activity [1]: 1.3%
- EC50 [2]: 22.9 nM
- inhibition [3]: inactive
- Kd [4]: 26.9 nM
- Kd ([5]; read-out: Kd): > 10000 nM
- Kd ([6]; read-out: Kd): > 10000 nM

SMILES: O=C(NCCNCC(O)COc1ccc(OCCOC2CCCC2)cc1)Nc1ccc(Cl)cc1 (centres undefined)
- Selectivity ratio (CHO-K1): 110

SMILES: O=C(NCCNCC(O)COc1ccc(OCCOC2CCCC2)cc1)Nc1cccc(O)c1 (centres undefined)
- Selectivity ratio (CHO-K1): 110

SMILES: Cc1ccccc1NC(=O)NCCNCC(O)COc1ccc(OCCOC2CCCC2)cc1 (centres undefined)
- Selectivity ratio (CHO-K1): 11

SMILES: O=C(NCCNCC(O)COc1ccc(OCCOCC2CC2)cc1)Nc1ccc(O)cc1 (centres undefined) [listing 2 of 2 here]
- Activity [1]: 12.5%
- inhibition (Rattus norvegicus [10]): Active
- inhibition [3]: inactive
- Activity (Rattus norvegicus [11]): inactive

SMILES: CC(C)NCC(O)c1ccc(N)c(C#N)c1 (centres undefined)
- Activity [12]: 89.6%

SMILES: N#Cc1cc(OCCOCC2CC2)ccc1OCC(O)CNCCNC(=O)Nc1ccc(O)cc1 (centres undefined) [LK-204545]
- Activity [1]: 8.6%
- Kd [3]: 5130 nM
- Kd ([5]; read-out: Kd): > 10000 nM
- Kd ([6]; read-out: pKd (converted)): 2880 nM
